Assay results taken from ChEMBL document CHEMBL1139450, “Synthesis of a novel nitroimidazole-spermidine derivative as a tumor-targeted hypoxia-selective cytotoxin” (2004).

What was measured:
[1] = Ratio of CT50 in aerobic condition to CT50 in hypoxic condition when V79 cells were exposed to 4 uM spermidine (CT50A/CT50H); format: functional
Procedure, shortened: (§1)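 Ratio of aerobic to hypoxic CT50 (CT50A/CT50H, air vs N2) from clonogenic assays in suspended V79 cells; each CT50 is the mean of 4 determinations. Where used, DFMO pretreatment was given to monolayers in air for 48 h. Spermidine was co-administered with the drug under the same conditions.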

[2] = Ratio of CT50 in aerobic condition to CT50 in hypoxic condition (CT50A/CT50H); format: functional; procedure, shortened: as §1
V79 [3] = experiment: Cytotoxicity of compound was assessed against suspended V79 cells exposed to 0.1 mM DFMO and 4 uM spermidine under hypoxic conditions in clonogenic assay; format: functional, Cricetulus griseus
Procedure, shortened: (§2)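 Clonogenic assay in suspended V79 Chinese hamster lung fibroblasts exposed to drug in air (A) or N2 (H). CT50 is the drug concentration (mM) that cuts clonogenicity to 50% of matched controls; mean ± SEM of 4 determinations. Where used, DFMO was given to exponentially growing monolayers in air for 48 h beforehand. Spermidine was added alongside the drug under the same conditions. Student's t-test was run against matched controls.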

V79 [4] = experiment: Cytotoxicity of compound was assessed against suspended V79 cells exposed to 4 uM spermidine under hypoxic conditions in clonogenic assay; format: functional, Cricetulus griseus; procedure, shortened: as §2
[5] = Ratio of CT50 in aerobic condition to CT50 in hypoxic condition when V79 cells were exposed to 4 uM spermidine and 0.1 mM DFMO (CT50A/CT50H); format: functional; procedure, shortened: as §1
[6] = Ratio of CT50 in aerobic condition to CT50 in hypoxic condition when V79 cells were exposed to 1 mM DFMO (CT50A/CT50H); format: functional; procedure, shortened: as §1
V79 [7] = experiment: Cytotoxicity of compound was assessed against suspended V79 cells exposed to 0.1 mM DFMO and 4 uM spermidine under aerobic conditions in clonogenic assay; format: functional, Cricetulus griseus; procedure, shortened: as §2
V79 [8] = experiment: Cytotoxicity of compound was assessed against suspended V79 cells exposed to 1 mM DFMO for 48 hr under aerobic conditions in clonogenic assay; format: functional, Cricetulus griseus; procedure, shortened: as §2
V79 [9] = experiment: Cytotoxicity of compound was assessed against suspended V79 cells exposed to 1 mM DFMO for 48 hr under hypoxic conditions in clonogenic assay; format: functional, Cricetulus griseus; procedure, shortened: as §2
V79 [10] = experiment: Cytotoxicity of compound was assessed against suspended V79 cells exposed to 1 mM DFMO and 0.5 mM spermidine under aerobic conditions in clonogenic assay; format: functional, Cricetulus griseus; procedure, shortened: as §2
V79 [11] = experiment: Cytotoxicity of compound was assessed against suspended V79 cells under hypoxic conditions in clonogenic assay; format: functional, Cricetulus griseus; procedure, shortened: as §2
V79 [12] = experiment: Cytotoxicity of compound was assessed against suspended V79 cells treated with 4 uM spermidine under aerobic conditions in clonogenic assay; format: functional, Cricetulus griseus; procedure, shortened: as §2
V79 [13] = experiment: Cytotoxicity of compound was assessed against suspended V79 cells under aerobic conditions in clonogenic assay; format: functional, Cricetulus griseus; procedure, shortened: as §2

Cl.Cl.Cl.NCCCCN(CCCN)CC(O)Cn1ccnc1[N+](=O)[O-] (stereo not drawn)
Ratio [1]: 2.3 | Ratio [2]: 2 | CT50 (V79 [3]): 0.88 mM | CT50 (V79 [4]): 1.15 mM | Ratio [5]: 1.3 | Ratio [6]: 2.2 | CT50 (V79 [7]): 1.15 mM | CT50 (V79 [8]): 1.63 mM | CT50 (V79 [9]): 0.74 mM | CT50 (V79 [10]): 0.63 mM | CT50 (V79 [11]): 1.28 mM | CT50 (V79 [12]): 2.64 mM | CT50 (V79 [13]): 2.6 mM
